Data taken from paper PMC7557949 (ACS Omega, 2020).
Values after ≈ are worked out from the molar mass of the structure shown.

How the values were obtained:
[1] = test system: herpes simplex virus type 1 (HSV-1); test: Plaque assay, antiviral activity against HSV-1; format: cell-based; settings: for mean % of reduction, herpes simplex virus: nontoxic dose of compound, average of three independent measurements
[2] = test system: coxsackievirus B4 (CBV4); test: Plaque assay, antiviral activity against CBV4; format: cell-based; settings: nontoxic dose of compound; average of three independent measurements
Procedure, shortened: (§1)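 Plaque reduction. Nontoxic dilutions of test compound were mixed 1:1 with virus at 1 × 105, 1 × 106 or 1 × 107, for 0.5 h at 37 °C. 10-fold dilutions went onto BGM (CBV4), FRHK4 (HAV HM 175) or Hep-2 (adenovirus 7), with 1 h adsorption at 37 °C. Overlay was 2× DMEM plus 1% agarose. Cells were formalin-fixed and crystal violet-stained, and plaques counted. Triplicate. IC50 is the half-maximal plaque-reduction concentration.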

[3] = test system: hepatitis A virus HM 175 (HAV HM 175); test: Plaque assay, antiviral activity against HAV HM 175; format: cell-based; settings: nontoxic dose of compound; average of three independent measurements
Procedure, shortened: as §1

[4] = test system: ED-43/SG-Feo (VYG) replicon of hepatitis C virus genotype 4a (HCVcc); test: Antiviral bioassay against ED-43/SG-Feo; format: cell-based; settings: nontoxic dose of compound; average of three independent measurements
Procedure, shortened: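 Huh 7.5 cells carrying the ED-43/SG-Feo (VYG) HCV genotype 4a subgenomic replicon were treated with the nontoxic dose of test compound. Replicon RNA copies were quantified by TaqMan qRT-PCR, and the result was expressed as percent reduction.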

[5] = test system: adenovirus type 7 (HAdV7); test: Plaque assay, antiviral activity against adenovirus type 7; format: cell-based; settings: nontoxic dose of compound; average of three independent measurements
Procedure, shortened: as §1

[6] = test system: S. aureus (ATCC:6538); test: Agar well diffusion, inhibition zone; format: cell-based, Staphylococcus aureus; settings: for zone of inhibition at 15000 µg/mL: Staphylococcus aureus, 24 h, read-out: diameter of the IZ, S. aureus (ATCC:6538); for diameter of the IZ, S. aureus (ATCC:6538): 15 mg/mL, 100 μL per well, mm ± SD
Procedure, shortened: (§2)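 Agar well diffusion. Saline inoculum adjusted to McFarland 0.5 ([…]), i.e. OD 0.13 at 625 nm, and swabbed over dried agar. After 15 min drying, 6 mm wells received 100 μL of test compound at 15 mg/mL. Plates incubated at 37 °C; bacterial zones read in mm after 24 h incubation […]. Triplicate, reported as mm ± SD. Gentamicin and ampicillin served as reference drugs.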

[7] = test system: C. albicans (ATCC:10231); test: Agar well diffusion, inhibition zone; format: cell-based, Candida albicans; settings: 15 mg/mL, 100 μL per well; mm ± SD
Procedure, shortened: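 Fungal plates were poured and agar dried 15 min. 6 mm wells were cut with a sterile borer and filled with 100 μL test compound solution at 15 mg/mL. Inhibition zone diameter (mm) was read after 48 h incubation. Triplicate, reported as mm ± SD.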

[8] = Cytotoxicity test on Vero cell line; format: cell-based; settings: African green monkey, uninfected Vero cells
Procedure, shortened: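 Test compound was dissolved at 50 mg/mL in DMSO and decontaminated with 100× antimycotic–antibiotic mix. Cells were seeded at 2 × 10^5 cells/mL and grown 24 h at 37 °C, 5% CO2, to monolayers. Bi-fold dilutions in DMEM were applied for 72 h. Read by daily microscopy for morphology and by trypan blue (0.4%) viable counts. CC50 taken as the concentration giving 50% of untreated-cell OD492.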

[9] = molecular target: Hsp90α (Homo sapiens, UniProt P07900); test: Hsp90α; format: biochemical
Sequence of Hsp90α (P07900 535-732 limits assumed): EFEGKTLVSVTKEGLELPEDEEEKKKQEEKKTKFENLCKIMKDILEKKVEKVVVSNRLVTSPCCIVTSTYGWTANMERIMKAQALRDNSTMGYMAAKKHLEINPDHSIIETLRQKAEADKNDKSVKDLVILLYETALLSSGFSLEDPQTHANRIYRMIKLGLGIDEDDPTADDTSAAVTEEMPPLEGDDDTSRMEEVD
Procedure, shortened: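 AlphaScreen kit assay for Hsp90α C-terminal binding to PPID. Hsp90α was diluted to 1.5 ng/μL in assay buffer and premixed with test compound. The reaction was started with PPID diluted to 10 ng/μL and run 30 min at room temperature. Glutathione acceptor beads were added for 30 min, then streptavidin donor beads for 1 h, and Alpha counts read. Triplicate; percent inhibition calculated against control.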

[10] = test system: E. coli (ATCC:3008); test: Agar well diffusion, inhibition zone; format: cell-based, Escherichia coli; settings: 15 mg/mL, 100 μL per well; mm ± SD
Procedure, shortened: as §2

[11] = test system: K. pneumonia (ATCC:4415); test: Agar well diffusion, inhibition zone; format: cell-based, Klebsiella pneumonia; settings: 15 mg/mL, 100 μL per well; mm ± SD
Procedure, shortened: as §2

[12] = test system: P. aeruginosa (ATCC:27853); test: Agar well diffusion, inhibition zone; format: cell-based, Pseudomonas aeruginosa; settings: 15 mg/mL, 100 μL per well; mm ± SD
Procedure, shortened: as §2

[13] = test system: S. mutans (ATCC:25175); test: Agar well diffusion, inhibition zone; format: cell-based; settings: for zone of inhibition at 15000 µg/mL: Streptococcus mutans, 24 h, read-out: diameter of the IZ, S. mutans (ATCC:25175)
Procedure, shortened: as §2

[14] = test system: K. pneumonia (ATCC:4415); test: MIC, twofold serial dilution in agar; format: cell-based; settings: Klebsiella pneumoniae, read-out: MIC, K. pneumonia (ATCC:4415)
[15] = test system: S. aureus (ATCC:6538); test: MIC, twofold serial dilution in agar; format: cell-based; settings: Staphylococcus aureus, read-out: MIC, S. aureus (ATCC:6538)
[16] = test system: S. mutans (ATCC:25175); test: MIC, twofold serial dilution in agar; format: cell-based; settings: Streptococcus mutans, read-out: MIC, S. mutans (ATCC:25175)
[17] = molecular target: T1, dihydrofolate reductase (DHFR) (Homo sapiens, UniProt P00374); test: DHFR inhibitor screening assay; format: biochemical; settings: for IC50: IC50 on the DHFR, average of three measurements; for inhibition at 0.01 µg/mL: read-out: percent inhibition of DHFR at 0.01 (μg/mL); for inhibition at 0.1 µg/mL: read-out: percent inhibition of DHFR at 0.1 (μg/mL); for inhibition at 1 µg/mL: read-out: percent inhibition of DHFR at 1 (μg/mL); for inhibition at 10 µg/mL: read-out: percent inhibition of DHFR at 10 (μg/mL)
T1 sequence (P00374 1-187): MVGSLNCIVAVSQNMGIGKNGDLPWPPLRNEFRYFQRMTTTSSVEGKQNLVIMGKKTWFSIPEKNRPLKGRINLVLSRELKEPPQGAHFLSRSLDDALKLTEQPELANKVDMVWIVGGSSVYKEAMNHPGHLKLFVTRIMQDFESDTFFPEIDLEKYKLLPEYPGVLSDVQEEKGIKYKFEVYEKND

Structure (SMILES)	mean % of reduction, herpes simplex virus [1]	mean % of reduction, CBV4 [2]	mean % of reduction, HAV HM 175 [3]	mean % of reduction, HCVcc genotype 4 [4]	mean % of reduction, adenovirus type 7 [5]	zone of inhibition at 15000 µg/mL [6]	diameter of the IZ, C. albicans (ATCC:10231) [7]	zone of inhibition at 15000 µg/mL [13]	also measured
CSc1c(-c2nc3ccccc3[nH]2)c(N)n(NS(=O)(=O)c2ccccc2)c(=O)c1C#N [13a, N-(6-Amino-5-(1H-benzo[d]imidazol-2-yl)-3-cyano-4-(methylthio)-2-oxopyridin-1(2H)-yl)benzenesulfonamide]	20.0 ± 0.30%	20.0 ± 0.10%	13.3 ± 0.10%	20.0 ± 0.15%	10.0 ± 0.10%	30 ± 1 mm	22.0 ± 0.5 mm	–	–
CSc1c(-c2nc3ccccc3[nH]2)c(N)n(NS(=O)(=O)c2ccc(C)cc2)c(=O)c1C#N [13b, N-(6-Amino-5-(1H-benzo[d]imidazol-2-yl)-3-cyano-4-(methylthio)-2-oxopyridin-1(2H)-yl)-4-methylbenzenesulfonamide]	–	–	–	–	–	28.9 ± 0.7 mm	21.0 ± 0.1 mm	–	–
Nc1nc2c(ncn2COCCO)c(=O)[nH]1 [acyclovir, reference compound]	–	–	–	–	–	–	–	–	IC50 ([1]; Human alphaherpesvirus 1, Vero): 0.7 µg/mL (≈ 3.11 µM); CC50 at 72 h [8]: 2.8 µg/mL (≈ 12.4 µM); inhibition at 0.1 µg/mL ([9]; read-out: percentage inhibition of Hsp90α at 0.1 (μg/mL)): 11.2%; inhibition at 10 µg/mL ([9]; read-out: percentage inhibition of Hsp90α at 10 (μg/mL)): 52.3%; inhibition at 100 µg/mL ([9]; read-out: percentage inhibition of Hsp90α at 100 (μg/mL)): 84.1%
Cc1ccc(S(=O)(=O)Nn2c(N)c(C#N)cc(C#N)c2=O)cc1 [15b, N-(6-Amino-3,5-dicyano-2-oxopyridin-1(2H)-yl)-4-methylbenzenesulfonamide]	30.0 ± 0.30%	40.0 ± 0.20%	20.0 ± 0.10%	33.3 ± 0.10%	13.3 ± 0.50%	–	no activity	–	diameter of the IZ, E. coli (ATCC:3008) [10]: no activity; diameter of the IZ, K. pneumonia (ATCC:4415) [11]: no activity; diameter of the IZ, P. aeruginosa (ATCC:27853) [12]: no activity; diameter of the IZ, S. aureus (ATCC:6538) [6]: no activity; diameter of the IZ, S. mutans (ATCC:25175) ([13]; 15 mg/mL, 100 μL per well, mm ± SD): no activity
CCSc1c(-c2nc3ccccc3s2)c(N)n(NS(=O)(=O)c2ccc(C)cc2)c(=O)c1C#N [8d, N-(6-Amino-5-(benzo[d]thiazol-2-yl)-3-cyano-4-(ethylthio)-2-oxopyridin-1(2H)-yl)-4-methylbenzenesulfonamide]	–	–	–	–	–	29.9 ± 0.6 mm	–	12.5 ± 1 mm	–
CCSc1c(-c2nc3ccccc3s2)c(N)n(NS(=O)(=O)c2ccccc2)c(=O)c1C#N [8c, N-(6-Amino-5-(benzo[d]thiazol-2-yl)-3-cyano-4-(ethylthio)-2-oxopyridin-1(2H)-yl)benzenesulfonamide]	10.0 ± 0.15%	13.3 ± 0.10%	10.0 ± 0.15%	16.7 ± 0.15%	10.0 ± 0.15%	24.5 ± 0.7 mm	–	21.3 ± 1.1 mm	–
CSc1c(-c2nc3ccccc3s2)c(N)n(NS(=O)(=O)c2ccccc2)c(=O)c1C#N [8a, N-(6-Amino-5-(benzo[d]thiazol-2-yl)-3-cyano-4-(methylthio)-2-oxopyridin-1(2H)-yl)benzenesulfonamide]	30.0 ± 0.25%	–	–	20.0 ± 0.10%	–	25.8 ± 0.5 mm	–	19.8 ± 1 mm	–
Cc1ccc(S(=O)(=O)Nn2c(N)c(-c3nc4ccccc4s3)c3[nH]nc(N)c3c2=O)cc1 [9b, N-(3,6-Diamino-7-(benzo[d]thiazol-2-yl)-4-oxo-1H-pyrazolo[4,3-c]pyridin-5(4H)-yl)-4-methylbenzenesulfonamide]	–	–	–	–	–	–	24.3 ± 0.5 mm	–	diameter of the IZ, E. coli (ATCC:3008) [10]: 15.0 ± 0.5 mm
CSc1c(-c2nc3ccccc3s2)c(N)n(NS(=O)(=O)c2ccc(C)cc2)c(=O)c1C#N [8b, N-(6-Amino-5-(benzo[d]thiazol-2-yl)-3-cyano-4-(methylthio)-2-oxopyridin-1(2H)-yl)-4-methylbenzenesulfonamide]	33.3 ± 0.25%	30.0 ± 0.15%	36.7 ± 0.30%	26.7 ± 0.25%	20.0 ± 0.20%	19.3 ± 1 mm	–	10.7 ± 0.5 mm	MIC [14]: 125 µg/mL (≈ 258 µM); MIC [15]: 1000 µg/mL (≈ 2070 µM); MIC [16]: 250 µg/mL (≈ 517 µM); IC50 [17]: 2830 nM; inhibition at 0.01 µg/mL [17]: 19.9%; inhibition at 0.1 µg/mL [17]: 40.8%; inhibition at 1 µg/mL [17]: 50.4%; inhibition at 10 µg/mL [17]: 57.7%
N#Cc1cc(C#N)c(=O)n(NS(=O)(=O)c2ccccc2)c1N [15a, N-(6-Amino-3,5-dicyano-2-oxopyridin-1(2H)-yl)benzenesulfonamide]	–	–	–	–	–	–	19.6 ± 2.0 mm	–	–
CC1(C)S[C@@H]2[C@H](NC(=O)[C@H](N)c3ccccc3)C(=O)N2[C@H]1C(=O)O [ampicillin, reference compound]	–	–	–	–	–	32 ± 0.5 mm	–	22 ± 0.5 mm	MIC [15]: 62.5 µg/mL (≈ 179 µM); MIC [16]: 62.5 µg/mL (≈ 179 µM)
Nc1n[nH]c2c(-c3nc4ccccc4s3)c(N)n(NS(=O)(=O)c3ccccc3)c(=O)c12 [9a, N-(3,6-Diamino-7-(benzo[d]thiazol-2-yl)-4-oxo-1H-pyrazolo[4,3-c]pyridin-5(4H)-yl)benzenesulfonamide]	20.0 ± 0.15%	13.3 ± 0.10%	10.0 ± 0.10%	13.3 ± 0.10%	10.0 ± 0.10%	34 ± 1 mm	–	13.9 ± 0.5 mm	diameter of the IZ, S. aureus (ATCC:6538) [6]: 34.0 ± 1.0 mm; MIC [15]: 125 µg/mL (≈ 276 µM); MIC [16]: 1000 µg/mL (≈ 2210 µM); IC50 [17]: 1540 nM; inhibition at 0.01 µg/mL [17]: 22.6%; inhibition at 0.1 µg/mL [17]: 33.8%; inhibition at 1 µg/mL [17]: 53.6%; inhibition at 10 µg/mL [17]: 68.4%
CCSC(SCC)=C(C#N)c1nc2ccccc2s1 [3b, 2-(Benzo[d]thiazol-2-yl)-3,3-bis(ethylthio)acrylonitrile]	26.7 ± 0.20%	20.0 ± 0.20%	40.0 ± 0.30%	20.0 ± 0.25%	30.0 ± 0.30%	–	–	–	–
